Measured values from ChEMBL document CHEMBL1165965, “Synthesis and structure-activity relationships of 1,2,3,4-tetrahydropyrido[2,3-b]pyrazines as potent and selective inhibitors of the anaplastic lymphoma kinase” (Bioorg Med Chem, 2010).

Legend:
[1] = biological target: Ephrin type-A receptor 2 (Homo sapiens) (UniProt P29317); assay: Inhibition of EPHA2 at 1 uM
How it was run: (§1)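 Single-concentration screen using Ambit Bioscience KINOMEscan technology across a panel of 250–400 kinases. Per-kinase inhibition from this screen was summarized as S(90), the fraction of kinases inhibited by more than 90%.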

[2] = biological target: Atypical kinase COQ8A, mitochondrial (Homo sapiens) (UniProt Q8NI60); assay: Inhibition of ADCK3 at 1 uM
Sequence of Atypical kinase COQ8A, mitochondrial (Homo sapiens) (Q8NI60 163-647 limits assumed): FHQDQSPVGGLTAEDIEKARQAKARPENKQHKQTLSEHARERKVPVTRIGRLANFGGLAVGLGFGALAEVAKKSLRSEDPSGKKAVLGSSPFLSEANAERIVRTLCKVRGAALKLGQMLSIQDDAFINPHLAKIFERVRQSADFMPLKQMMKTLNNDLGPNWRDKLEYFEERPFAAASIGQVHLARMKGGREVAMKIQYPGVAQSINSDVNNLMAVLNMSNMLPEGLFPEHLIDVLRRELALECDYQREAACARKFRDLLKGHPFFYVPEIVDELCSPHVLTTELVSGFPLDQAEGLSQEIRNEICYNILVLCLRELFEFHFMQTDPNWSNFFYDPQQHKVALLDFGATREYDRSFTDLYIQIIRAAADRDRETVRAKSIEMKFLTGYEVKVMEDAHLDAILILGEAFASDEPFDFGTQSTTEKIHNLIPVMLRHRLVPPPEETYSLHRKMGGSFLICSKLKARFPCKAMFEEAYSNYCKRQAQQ
How it was run: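 Ambit KINOMEscan screen at a single concentration across a 250–400 kinase panel, recorded as percent inhibition. Selectivity was expressed as S(90), the fraction of kinases inhibited >90%.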

[3] = biological target: Fibroblast growth factor receptor 1 (Homo sapiens) (UniProt P11362); assay: Inhibition of FGFR1 at 1 uM; how it was run: as §1
Sequence of Fibroblast growth factor receptor 1 (Homo sapiens) (P11362 22-822 limits assumed): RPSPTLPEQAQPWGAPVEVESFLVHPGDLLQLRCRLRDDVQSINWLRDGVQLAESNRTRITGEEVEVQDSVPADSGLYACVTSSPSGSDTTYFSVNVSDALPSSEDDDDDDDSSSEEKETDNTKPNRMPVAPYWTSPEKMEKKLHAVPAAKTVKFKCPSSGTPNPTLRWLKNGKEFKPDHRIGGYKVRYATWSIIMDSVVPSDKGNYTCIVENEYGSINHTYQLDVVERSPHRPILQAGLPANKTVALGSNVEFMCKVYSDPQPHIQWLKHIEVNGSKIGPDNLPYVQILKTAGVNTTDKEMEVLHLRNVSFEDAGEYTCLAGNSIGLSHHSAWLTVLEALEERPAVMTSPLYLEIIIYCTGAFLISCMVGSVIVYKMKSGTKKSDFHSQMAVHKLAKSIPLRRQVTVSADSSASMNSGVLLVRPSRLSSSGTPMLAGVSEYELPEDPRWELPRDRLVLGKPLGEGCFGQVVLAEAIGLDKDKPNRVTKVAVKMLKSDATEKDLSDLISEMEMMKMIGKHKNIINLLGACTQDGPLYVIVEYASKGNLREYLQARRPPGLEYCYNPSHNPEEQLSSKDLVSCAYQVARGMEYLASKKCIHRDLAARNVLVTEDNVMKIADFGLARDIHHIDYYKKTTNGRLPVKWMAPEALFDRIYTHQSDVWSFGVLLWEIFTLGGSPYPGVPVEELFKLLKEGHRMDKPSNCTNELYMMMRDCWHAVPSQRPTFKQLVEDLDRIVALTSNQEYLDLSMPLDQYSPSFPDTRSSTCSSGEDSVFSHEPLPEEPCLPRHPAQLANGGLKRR

[4] = biological target: T1, Serine/threonine-protein kinase TNNI3K (Homo sapiens) (UniProt Q59H18); assay: Inhibition of TNNI3K at 1 uM
T1 sequence (whole entry): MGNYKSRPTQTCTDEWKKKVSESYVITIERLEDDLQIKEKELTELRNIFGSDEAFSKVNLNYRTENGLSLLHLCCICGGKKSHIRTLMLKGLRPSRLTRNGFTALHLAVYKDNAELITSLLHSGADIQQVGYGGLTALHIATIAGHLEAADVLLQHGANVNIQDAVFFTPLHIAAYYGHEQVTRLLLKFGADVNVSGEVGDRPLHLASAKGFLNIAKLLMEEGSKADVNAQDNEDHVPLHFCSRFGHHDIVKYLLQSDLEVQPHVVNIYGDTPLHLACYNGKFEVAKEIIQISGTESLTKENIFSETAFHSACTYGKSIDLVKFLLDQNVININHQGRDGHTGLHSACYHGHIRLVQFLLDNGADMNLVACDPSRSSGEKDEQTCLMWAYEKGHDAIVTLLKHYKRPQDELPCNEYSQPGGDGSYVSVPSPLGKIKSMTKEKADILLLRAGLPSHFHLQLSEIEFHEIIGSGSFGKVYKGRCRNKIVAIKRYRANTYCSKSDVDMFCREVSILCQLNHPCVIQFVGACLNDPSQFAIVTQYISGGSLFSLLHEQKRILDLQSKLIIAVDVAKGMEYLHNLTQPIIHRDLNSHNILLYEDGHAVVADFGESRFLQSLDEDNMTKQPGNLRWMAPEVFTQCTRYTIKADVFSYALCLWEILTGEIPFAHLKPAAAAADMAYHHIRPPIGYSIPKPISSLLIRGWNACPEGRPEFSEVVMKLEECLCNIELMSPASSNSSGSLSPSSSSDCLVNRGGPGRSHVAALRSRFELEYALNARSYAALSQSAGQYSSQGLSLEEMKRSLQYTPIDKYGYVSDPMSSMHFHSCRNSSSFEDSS

[5] = biological target: Phosphorylase b kinase gamma catalytic chain, skeletal muscle/heart isoform (Homo sapiens) (UniProt Q16816); assay: Inhibition of PHKG1 at 1 uM
Sequence of Phosphorylase b kinase gamma catalytic chain, skeletal muscle/heart isoform (Homo sapiens) (Q16816 whole entry, looked up, canonical isoform): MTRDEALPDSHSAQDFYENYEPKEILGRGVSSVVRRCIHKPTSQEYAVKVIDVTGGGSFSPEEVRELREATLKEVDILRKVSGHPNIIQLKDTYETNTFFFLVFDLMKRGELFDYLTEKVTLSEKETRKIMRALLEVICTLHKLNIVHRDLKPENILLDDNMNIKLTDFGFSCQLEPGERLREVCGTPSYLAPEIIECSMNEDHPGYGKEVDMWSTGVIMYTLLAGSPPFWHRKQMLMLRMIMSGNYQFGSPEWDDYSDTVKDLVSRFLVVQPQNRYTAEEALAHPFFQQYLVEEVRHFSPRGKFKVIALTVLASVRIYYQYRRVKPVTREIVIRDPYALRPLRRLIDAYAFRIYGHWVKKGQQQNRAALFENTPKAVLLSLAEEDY

[6] = biological target: Serine/threonine-protein kinase 38-like (Homo sapiens) (UniProt Q9Y2H1); assay: Inhibition of NDR2 at 1 uM
Sequence of Serine/threonine-protein kinase 38-like (Homo sapiens) (Q9Y2H1 2-464 limits assumed): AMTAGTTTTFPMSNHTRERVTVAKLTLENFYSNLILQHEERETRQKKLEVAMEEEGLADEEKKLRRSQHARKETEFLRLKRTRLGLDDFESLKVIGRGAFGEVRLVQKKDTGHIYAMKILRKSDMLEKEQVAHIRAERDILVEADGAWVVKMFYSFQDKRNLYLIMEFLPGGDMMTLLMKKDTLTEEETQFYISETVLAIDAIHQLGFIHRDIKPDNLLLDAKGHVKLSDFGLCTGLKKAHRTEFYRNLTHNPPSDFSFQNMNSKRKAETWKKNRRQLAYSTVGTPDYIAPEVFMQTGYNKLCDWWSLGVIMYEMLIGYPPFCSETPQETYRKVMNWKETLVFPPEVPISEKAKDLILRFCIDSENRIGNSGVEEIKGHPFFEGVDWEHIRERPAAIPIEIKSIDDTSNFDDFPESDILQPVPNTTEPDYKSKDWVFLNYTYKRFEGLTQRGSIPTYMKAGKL

[7] = biological target: T2, Serine/threonine-protein kinase Chk1 (Homo sapiens) (UniProt O14757); assay: Inhibition of CHEK1 at 1 uM
T2 sequence (whole entry): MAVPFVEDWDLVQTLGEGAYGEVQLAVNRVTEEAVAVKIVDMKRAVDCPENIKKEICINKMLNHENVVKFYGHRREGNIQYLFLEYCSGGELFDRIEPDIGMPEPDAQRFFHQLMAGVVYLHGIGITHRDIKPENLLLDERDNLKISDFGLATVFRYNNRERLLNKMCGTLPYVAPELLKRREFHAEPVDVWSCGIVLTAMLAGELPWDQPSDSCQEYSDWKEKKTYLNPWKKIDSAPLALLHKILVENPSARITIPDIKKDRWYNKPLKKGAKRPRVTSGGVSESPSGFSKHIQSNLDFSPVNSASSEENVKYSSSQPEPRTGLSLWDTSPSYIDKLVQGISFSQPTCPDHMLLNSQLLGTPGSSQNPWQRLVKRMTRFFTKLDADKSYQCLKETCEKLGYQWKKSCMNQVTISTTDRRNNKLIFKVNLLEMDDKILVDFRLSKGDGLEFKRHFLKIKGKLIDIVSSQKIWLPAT

[8] = tested on: T3, Receptor-type tyrosine-protein kinase FLT3 (Homo sapiens), P36888 [D835Y]; assay: Inhibition of FLT3 D835Y mutant at 1 uM
T3 sequence (whole entry): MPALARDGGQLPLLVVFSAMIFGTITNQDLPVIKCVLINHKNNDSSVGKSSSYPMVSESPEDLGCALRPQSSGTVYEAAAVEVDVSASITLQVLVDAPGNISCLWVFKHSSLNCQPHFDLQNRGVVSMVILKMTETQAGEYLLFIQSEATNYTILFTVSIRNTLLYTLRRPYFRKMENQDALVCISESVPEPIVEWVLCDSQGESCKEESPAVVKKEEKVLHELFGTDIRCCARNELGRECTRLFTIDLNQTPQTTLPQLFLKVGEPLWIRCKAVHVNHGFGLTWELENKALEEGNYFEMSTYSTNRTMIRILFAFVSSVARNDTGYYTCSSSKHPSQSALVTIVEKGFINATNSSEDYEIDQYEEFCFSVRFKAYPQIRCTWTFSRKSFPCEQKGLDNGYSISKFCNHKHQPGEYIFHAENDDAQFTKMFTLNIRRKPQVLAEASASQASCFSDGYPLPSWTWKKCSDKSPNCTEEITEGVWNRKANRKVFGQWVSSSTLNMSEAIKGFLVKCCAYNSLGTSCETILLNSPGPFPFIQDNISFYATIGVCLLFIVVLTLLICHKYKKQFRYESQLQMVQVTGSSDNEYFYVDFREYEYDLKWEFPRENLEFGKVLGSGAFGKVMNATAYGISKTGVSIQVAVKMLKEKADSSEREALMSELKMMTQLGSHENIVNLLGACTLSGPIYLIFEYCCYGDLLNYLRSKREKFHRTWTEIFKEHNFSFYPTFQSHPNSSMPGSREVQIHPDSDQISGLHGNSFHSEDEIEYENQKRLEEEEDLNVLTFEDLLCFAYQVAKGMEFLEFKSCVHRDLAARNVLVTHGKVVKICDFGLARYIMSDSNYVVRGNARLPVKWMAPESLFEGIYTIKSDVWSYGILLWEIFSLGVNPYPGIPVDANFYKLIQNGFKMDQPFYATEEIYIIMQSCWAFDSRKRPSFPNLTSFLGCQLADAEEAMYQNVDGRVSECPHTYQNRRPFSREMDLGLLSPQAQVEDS
How it was run: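 Single-concentration screen on the Ambit KINOMEscan platform, run against a panel of 250–400 kinases. Per-kinase inhibition was also summarized as S(90), the fraction of kinases inhibited by more than 90%.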

[9] = biological target: Mitogen-activated protein kinase 4 (Homo sapiens) (UniProt P31152); assay: Inhibition of ERK4 at 1 uM
Sequence of Mitogen-activated protein kinase 4 (Homo sapiens) (P31152 whole entry): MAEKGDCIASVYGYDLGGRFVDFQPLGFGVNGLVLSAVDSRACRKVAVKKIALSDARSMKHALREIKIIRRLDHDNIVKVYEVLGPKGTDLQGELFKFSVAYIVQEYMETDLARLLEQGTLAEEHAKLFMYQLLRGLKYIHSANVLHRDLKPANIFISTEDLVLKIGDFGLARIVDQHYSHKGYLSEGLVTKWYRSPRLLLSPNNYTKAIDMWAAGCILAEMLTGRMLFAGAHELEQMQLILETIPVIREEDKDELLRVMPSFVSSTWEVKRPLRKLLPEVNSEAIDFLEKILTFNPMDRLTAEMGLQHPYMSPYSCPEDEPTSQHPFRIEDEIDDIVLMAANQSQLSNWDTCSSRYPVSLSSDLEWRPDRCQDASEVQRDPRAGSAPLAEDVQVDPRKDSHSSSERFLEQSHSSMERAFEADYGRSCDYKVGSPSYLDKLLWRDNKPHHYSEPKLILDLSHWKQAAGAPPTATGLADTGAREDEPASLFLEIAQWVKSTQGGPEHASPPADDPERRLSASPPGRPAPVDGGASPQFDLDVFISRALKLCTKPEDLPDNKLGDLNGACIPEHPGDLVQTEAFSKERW

Sequence of Ephrin type-A receptor 2 (Homo sapiens) (P29317 whole entry): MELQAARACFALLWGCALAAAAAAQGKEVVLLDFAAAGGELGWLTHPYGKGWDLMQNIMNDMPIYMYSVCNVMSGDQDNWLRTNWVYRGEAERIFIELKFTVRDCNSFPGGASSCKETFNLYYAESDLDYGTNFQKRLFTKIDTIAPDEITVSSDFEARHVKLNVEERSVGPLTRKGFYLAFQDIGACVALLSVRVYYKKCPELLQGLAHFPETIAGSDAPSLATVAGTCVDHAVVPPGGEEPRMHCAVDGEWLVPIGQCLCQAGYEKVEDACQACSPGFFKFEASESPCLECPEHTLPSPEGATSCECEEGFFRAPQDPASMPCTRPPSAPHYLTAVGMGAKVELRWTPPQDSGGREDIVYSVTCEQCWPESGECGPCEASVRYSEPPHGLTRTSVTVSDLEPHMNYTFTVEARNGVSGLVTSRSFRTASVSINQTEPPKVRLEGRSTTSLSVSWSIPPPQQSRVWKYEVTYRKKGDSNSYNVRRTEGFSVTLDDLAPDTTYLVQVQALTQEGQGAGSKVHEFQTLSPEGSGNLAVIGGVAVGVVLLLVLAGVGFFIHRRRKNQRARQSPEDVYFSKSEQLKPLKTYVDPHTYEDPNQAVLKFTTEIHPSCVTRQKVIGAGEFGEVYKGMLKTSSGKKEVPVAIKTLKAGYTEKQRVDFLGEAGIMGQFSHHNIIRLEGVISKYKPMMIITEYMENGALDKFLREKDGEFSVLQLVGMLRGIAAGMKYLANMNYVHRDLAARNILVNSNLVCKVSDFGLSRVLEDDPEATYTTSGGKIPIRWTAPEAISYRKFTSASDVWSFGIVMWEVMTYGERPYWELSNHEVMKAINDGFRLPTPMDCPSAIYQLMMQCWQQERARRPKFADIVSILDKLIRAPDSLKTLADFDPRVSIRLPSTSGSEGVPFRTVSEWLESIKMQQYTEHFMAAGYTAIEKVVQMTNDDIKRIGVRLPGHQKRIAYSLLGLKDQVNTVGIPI

inhibition [1] [%]	inhibition [2] [%]	inhibition [3] [%]	inhibition [4] [%]	inhibition [5] [%]	inhibition [6] [%]	inhibition [7] [%]	inhibition [8] [%]	inhibition [9] [%]	Structure (SMILES)
< 50	< 50	< 50	< 50	< 50	< 50	< 50	87	< 50	CN1CCN(c2ccc(-c3cnc4c(c3)N(Cc3cc(Cl)ccc3Cl)CCN4)cn2)CC1
< 50	< 50	< 50	< 50	< 50	< 50	< 50	85	< 50	CN1CCN(c2ccc(-c3cnc4c(c3)N(Cc3cc(Cl)ccc3C(F)(F)F)CCN4)cn2)CC1
< 50	< 50	< 50	< 50	< 50	< 50	< 50	< 50	< 50	CN1CCN(c2ccc(-c3cnc4c(c3)N(Cc3c(F)ccc(F)c3Cl)CCN4)cn2)CC1
< 50	< 50	< 50	< 50	< 50	< 50	< 50	80.8	< 50	CN1CCN(c2ccc(-c3cnc4c(c3)N(Cc3cc(F)ccc3F)CCN4)cn2)CC1

Continued, molecule first:

Structure (SMILES)	inhibition [1] [%]	inhibition [2] [%]	inhibition [3] [%]	inhibition [4] [%]	inhibition [5] [%]	inhibition [6] [%]	inhibition [7] [%]	inhibition [8] [%]	inhibition [9] [%]
COC1CCN(C(=O)c2ccc(-c3cnc4c(c3)N(Cc3cc(Cl)ccc3C(F)(F)F)CCN4)cc2)CC1	< 50	< 50	< 50	< 50	< 50	< 50		66.7	
O=C(c1ccc(-c2cnc3c(c2)N(Cc2cc(Cl)ccc2C(F)(F)F)CCN3)cc1)N1CCCCC1	< 50	< 50	< 50	< 50	< 50	< 50		< 50	
FC(F)(F)c1ccc(Cl)cc1CN1CCNc2ncc(-c3ccnc(N4CCNCC4)c3)cc21	< 50	< 50	< 50	< 50	< 50	< 50	< 50	93	< 50
CC(=O)N1CCN(c2cc(-c3cnc4c(c3)N(Cc3cc(Cl)ccc3C(F)(F)F)CCN4)ccn2)CC1	< 50	< 50	< 50	< 50	< 50	< 50	< 50	87	< 50
O=C(O)c1ccc(-c2cnc3c(c2)N(Cc2cc(Cl)ccc2C(F)(F)F)CCN3)cc1	< 50	< 50	< 50	< 50	< 50	< 50		< 50	
O=C(c1ccc(-c2cnc3c(c2)N(Cc2cc(Cl)ccc2C(F)(F)F)CCN3)cc1)N1CCC(N2CCCC2)CC1	< 50	< 50	< 50	< 50	< 50	< 50		75.5	
